MT1-MMP act inh = blocks activation of human MT1-MMP; P50281; 0.061% of 360,000 active; GFP/RFP ratio change, % at 20 µM; HT1080 RFP-PRO-GFP cells, GFP/RFP ratio fluorescence, overnight; percent of plate control window, DMSO zero;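 active means GFP/RFP ratio change of at least 30% with cell ATP level not reduced by more than half and red fluorescence within 50% of control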
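Test system: HT1080 cells expressing an RFP-PRO-GFP fluorescent reporter construct / Compound dosing: single-point 20 µM compound, 1% DMSO / Schedule: cells overnight before dosing, compound overnight, 37 °C, 5% CO2 / Evaluation: GFP/RFP fluorescence ratio / Control set: DMSO and RFP-L50D-GFP cell wells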
DNMT1 inh = inhibitors of human DNMT1. P26358. DNMT1 molecular beacon, Hinp1I cleavage, fluorescence. inhibition (reported as % activation of signal), % at 10 µM. 0.83% of 360,000 active; in the data active means inhibition above about 50%
Target sequence (P26358 504-1616 limits assumed): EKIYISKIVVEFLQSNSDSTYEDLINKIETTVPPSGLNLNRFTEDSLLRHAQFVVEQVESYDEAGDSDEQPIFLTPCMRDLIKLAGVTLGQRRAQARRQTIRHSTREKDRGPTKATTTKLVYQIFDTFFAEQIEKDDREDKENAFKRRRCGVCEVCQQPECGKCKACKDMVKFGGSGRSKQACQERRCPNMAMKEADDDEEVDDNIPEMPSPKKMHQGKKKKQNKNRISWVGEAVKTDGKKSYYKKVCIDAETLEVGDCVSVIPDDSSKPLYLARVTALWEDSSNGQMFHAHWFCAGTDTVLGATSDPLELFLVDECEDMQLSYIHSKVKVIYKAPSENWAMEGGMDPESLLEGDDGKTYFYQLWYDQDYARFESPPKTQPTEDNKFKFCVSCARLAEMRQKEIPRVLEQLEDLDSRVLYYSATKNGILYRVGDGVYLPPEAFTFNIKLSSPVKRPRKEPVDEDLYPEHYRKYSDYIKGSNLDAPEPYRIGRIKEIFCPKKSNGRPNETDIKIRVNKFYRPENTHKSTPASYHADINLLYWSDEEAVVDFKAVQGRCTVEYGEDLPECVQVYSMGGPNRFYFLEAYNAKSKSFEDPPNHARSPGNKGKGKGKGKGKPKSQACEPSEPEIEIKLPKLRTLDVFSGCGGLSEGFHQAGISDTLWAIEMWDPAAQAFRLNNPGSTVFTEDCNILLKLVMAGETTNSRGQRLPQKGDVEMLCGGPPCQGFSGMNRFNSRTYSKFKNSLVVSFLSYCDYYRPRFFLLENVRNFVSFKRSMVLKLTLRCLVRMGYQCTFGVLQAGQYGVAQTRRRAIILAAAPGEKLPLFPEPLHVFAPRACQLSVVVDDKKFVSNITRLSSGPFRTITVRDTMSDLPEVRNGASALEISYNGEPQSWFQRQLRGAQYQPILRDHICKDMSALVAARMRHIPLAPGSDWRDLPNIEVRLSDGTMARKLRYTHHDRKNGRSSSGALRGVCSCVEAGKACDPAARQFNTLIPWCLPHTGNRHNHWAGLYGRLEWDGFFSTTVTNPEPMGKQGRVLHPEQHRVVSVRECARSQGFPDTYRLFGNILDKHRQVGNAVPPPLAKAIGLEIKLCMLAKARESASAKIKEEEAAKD
Rpn11 block = Rpn11 (human) deubiquitinase inhibition | O00487 | human 26S proteasome, Ub4-pepOG fluorescence polarization; 20S core pre-blocked with epoxomicin | inhibition, % at 20 µM | 0.59% of 360,000 active | AID 588493;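 active means inhibition at 20 µM, scaled to each plate's controls, above about 33%, limit read from the data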
CSN inh = inhibitors of human CSN-mediated cullin deneddylation | 0.38% of 360,000 active | inhibition, % at 12.5 µM | Purified CSN, SCF-Nedd8-OG deneddylation, fluorescence polarization | Q92905;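 active means pattern-corrected inhibition above about 35%, with an unprinted fluorescence ratio check between 0.5 and 1.5, limit read from the data, passing the limit was not always enough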;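 further: 0% = enzyme with substrate and 100% = substrate without enzyme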
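Assay system: HEK293T-derived human Csn5 enzyme; quantity: 0.24 nM enzyme; medium: Tris/NaCl/DTT buffer, pH 7.5; also added: substrate SCFSkp2-Nedd8OG, 10 nM; doses: 12.5 µM compound; schedule: 90 min reaction at room temperature; signal: FP; read-out: % inhibition of substrate cleavage by Csn5; benchmarks: substrate-only high control, full reaction low control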
SKN-1 block = blocks SKN-1 activity in C. elegans; C. elegans VP596 Pgst-4::GFP/RFP ratio, acrylamide-induced, 24 h; inhibition, % at 21.8 µM; 0.49% of 360,000 active; AID 624304;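 active means interference check ratio from 0.5 to 1.5 plus GFP to RFP signal ratio inhibition reaching or exceeding a fixed threshold, cut at about 30% in these data, passing the limit was not always enough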
SUMO1-SIM PPI = modulators of human SUMO1-mediated protein-protein interactions. P63165. SUMO1 binding to a labelled peptide, TR-FRET, 1 h. inhibition, % at 20 µM. 0.33% of 360,000 active; in the data active means inhibition above about 37%
Rpn11 confirm = confirmation of human proteasome Rpn11 inhibitors; shares compounds with Rpn11 block; purified human 26S proteasome, Ub4-pepOG fluorescence polarization; proteasome pretreated with epoxomicin; inhibition, % at 20 µM; 29% of 1,900 active; AID 602318
MMP-2 counter = counter-screen for RPN11 inhibitors: inhibition of human MMP-2; shares compounds with Rpn11 block; recombinant MMP-2, FRET peptide cleavage fluorescence; inhibition, % at 20 µM; 4% of 1,900 active; AID 602330;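 further: human MMP-2 activated beforehand with APMA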
Thrombin inh = counter-screen for RPN11 inhibitors: inhibition of bovine thrombin. shares compounds with Rpn11 block. bovine thrombin cleavage of Ub4-pepOG, fluorescence polarization. inhibition, % at 20 µM. 13% of 1,900 active. AID 602333;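 active means mean inhibition at least 40% at 20 µM, or signal 3 deviations below plate average, so some actives read negative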;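 further: plate controls were thrombin with DMSO for no effect and buffer wells lacking thrombin for full effect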
The depositor's hits bear a star; x = no result shown. The list is not random: actives were taken first. Their share in the collection is about 2.3%. Unless noted, no stated cut-off is given here; in the data, active means inhibition above about 40%; inactive means the rest.

SMILES	MT1-MMP act inh	DNMT1 inh	Rpn11 block	CSN inh	SKN-1 block	SUMO1-SIM PPI	Rpn11 confirm	MMP-2 counter	Thrombin inh
Cn1cc(CN2CCC(C(=O)NC(c3ccc(F)cc3)c3ccc4ccccc4n3)CC2)c2ccccc21 (stereo not drawn)	-4	-15	-4	-1	-12	-10	x	x	x
COc1cc(/C=C2/C(=O)NN(c3ccccc3)C2=O)cc(Br)c1O	-1	-5	48*	13	1	-39	55*	13	52*
COC(=O)C1=C(C)N(CCc2ccc(OC)c(OC)c2)C(=O)/C1=C\N(C)C	5	0	60*	2	-13	4	-10	5	-11
Cc1cccc2c1c1ccc3c(c1n2C)C(=O)C=CC3=O	-7	-18	42*	12	9	1	12	-1	11
O=C(Nc1ccccc1-c1nnc(SCc2ccc(Cl)cc2)o1)c1ccccc1	-3	4	66*	6	13	-1	-10	13	-6
O=C1NC(c2ccc(Cl)cc2Cl)Oc2ccccc21 (stereo not drawn)	-2	-5	-4	1	7	-3	x	x	x
Cc1ccc(CNC(=O)c2ccc(S(=O)(=O)N3CCCCC3)cc2)cc1	-2	1	-4	-1	-1	5	x	x	x
COc1ccc2oc(C(=O)Nc3nccs3)c(C)c2c1	-1	-2	2	0	6	-19	x	x	x
CCc1ccc(NC(=O)C2CCN(S(=O)(=O)c3ccc4c(c3)NC(=O)C(C)S4)CC2)cc1 (stereo not drawn)	-3	-5	69*	6	16	-1	87*	25	33
Cc1ccc(C(C)C)c(OCc2nn(CC(=O)c3ccc(Cl)cc3)c3[n+]2CCCCC3)c1	-53	14	39*	5	0	-79	27	-13	11
Cc1cc(F)ccc1-c1cc(C(=O)NCc2ccco2)[nH]n1	-1	-1	-4	1	16	2	x	x	x
O=C(Nc1nc(-c2cccs2)cs1)c1ccc(Cl)s1	-23	-7	0	-2	30	-4	x	x	x
Cc1cccc(Cc2cccc(C)c2O)c1O	2	-2	-3	2	-2	10	x	x	x
CC(C)NC(=O)C1(C)CN(S(C)(=O)=O)CC(=O)N1C1CC1 (stereo not drawn)	6	x	x	-1	8	0	x	x	x
CC(=O)c1cccc(NC(=O)CCc2nc3sc4c(c3c(=O)[nH]2)CCCC4)c1	-12	12	44*	15	-3	-5	55*	-4	41*
Cc1ccc(-c2c(C#N)c(N)n3c(nc4ccccc43)c2C#N)cc1	-8	-12	63*	16	17	-9	63*	3	82*
O=C(Nc1ccc2c(c1)CCC2)c1cc(S(=O)(=O)N2CCN(c3ccccc3)CC2)ccc1Cl	-2	-2	64*	6	6	2	41*	14	-50
CCC(CC)C(C(=O)NCc1ccccc1)N1CCN(C(=O)C2CCCO2)CC1 (stereo not drawn)	0	x	x	2	6	-3	x	x	x
CCCc1noc(-c2ccc(-c3ccccc3)cc2)n1	9	-4	196*	2	34	1	-1	-9	-11
Nc1ccc(N=Nc2ccc(N)cc2)cc1	15	-3	21	6	10	-32	x	x	x
CCN1/C(=C\C=C2\C(=O)N(C)C(=S)N2C)Sc2ccccc21	18	-2	55*	9	31	-22	3	-15	-3
Cc1ccccc1Nc1cccc2nonc12	-27	-2	40*	11	17	-18	22	-7	4
N#C/C(=C\c1ccc(-c2ccccc2)cc1)c1nc(-c2ccco2)cs1	1	6	56*	14	25	1	-2	-14	-5
CS(=O)(=O)c1ccc(C(=O)OCC(=O)NCc2cccs2)cc1[N+](=O)[O-]	14	71*	41*	7	-7	-13	-23	-32	-33
COc1cc2c(C#CCCCO)c(-c3ccc(C#N)cc3)oc(=O)c2cc1OC	-3	-21	-2	7	10	-3	x	x	x
SMILES	MT1-MMP act inh	DNMT1 inh	Rpn11 block	CSN inh	SKN-1 block	SUMO1-SIM PPI	Rpn11 confirm	MMP-2 counter	Thrombin inh
Cn1c(CCNC(=O)c2ccc(Cl)cc2)n[nH]c1=S	7	-2	41*	1	-12	5	8	0	-3
O=c1ccoc2ccccc12	7	0	14	-2	15	5	x	x	x
CC(O)(c1cccc(F)c1)c1nc(-c2ccc3ccccc3c2)cs1 (stereo not drawn)	4	-15	5	-2	22	3	x	x	x
CC1(C(=O)NCc2cccc3ccccc23)CCN1C(=O)Cc1ccc(-c2ccccc2)cc1 (stereo not drawn)	0	-32	-1	-3	-1	0	x	x	x
COc1cc(/C=C2/C(=N)N3C(SC)=NSC3=NC2=O)ccc1OC(=O)c1ccco1	0	4	20	29	0	-1	x	x	x
CC(C)n1ncc2c(C(=O)Nc3ccc(S(N)(=O)=O)cc3)cc(C3CC3)nc21	4	-134	79*	113*	-7	-129	90*	-72	14
COc1cc2c(C#CCO)c(-c3ccc(C#N)cc3)oc(=O)c2cc1OC	1	-28	56*	19	12	62*	19	-30	4
O=c1/c(=C\c2ccc(O)cc2)sc2n1C(c1ccccc1)C(c1ccccc1)=NN=2 (stereo not drawn)	-65	-16	81*	31	1	-7	95*	11	86*
CC1(Oc2cccc(F)c2)CCN(Cc2ccc(-c3ccccn3)cc2)C1 (stereo not drawn)	1	5	-4	6	-10	-5	x	x	x
Cc1c([C@@H]2C[C@H]3CN(Cc4cccc(Cl)c4)C(=O)[C@]34CCCN24)cnn1C	-10	0	45*	7	13	0	38	-33	5
CCCCC[C@@H](C)N1C[C@@H](COCc2ccccc2)Oc2cc(N3CCC[C@H]3COC)ccc2S1(=O)=O	-5	x	x	2	8	-2	x	x	x
COc1ccc(/C=C(\C#N)C(=O)NCc2ccccc2)cc1O	1	1	3	-1	13	-26	x	x	x
